Data set [1] is described as follows: Octanol-water partition coefficient, log D of the compound at pH 7.4 by shake flask method. Type of data set: physicochemical.
The target in data set [2] is T1, Dual specificity mitogen-activated protein kinase kinase 1 (Homo sapiens, UniProt Q02750). The data set is described as follows: Binding affinity to full length biotinylated 6His/Avi-tagged/Tev-fused human MEK1 expressed in Escherichia coli in presence of AMP-PNP by SPR assay. On the technique in general: In SPR one partner is held on a chip, and binding of the other changes the refractive index at the surface.

For data set [3], the target named is T1, Dual specificity mitogen-activated protein kinase kinase 1. The data set is described as follows: Binding affinity to full length biotinylated 6His/Avi-tagged/Tev-fused human MEK1 expressed in Escherichia coli in absence of AMP-PNP by SPR assay.
The nature of data set [4]: Intrinsic clearance in human liver microsomes. The conditions noted are these: read-out: CLH. Type of data set: ADME, Microsome. The essentials:
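Human liver microsomal stability; intrinsic clearance expressed in μL/(min mg).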
(In general: Liver microsomes are a subcellular fraction often used to study metabolism.)

A short description of data set [5]: Intrinsic clearance in rat hepatocytes. In kind it is ADME, cell-based, Hepatocyte. The gist of the method:
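Rat hepatocyte stability; intrinsic clearance expressed in μL/(min 1E6) cells.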

T1 sequence (Q02750 whole entry, the tested form may be a part): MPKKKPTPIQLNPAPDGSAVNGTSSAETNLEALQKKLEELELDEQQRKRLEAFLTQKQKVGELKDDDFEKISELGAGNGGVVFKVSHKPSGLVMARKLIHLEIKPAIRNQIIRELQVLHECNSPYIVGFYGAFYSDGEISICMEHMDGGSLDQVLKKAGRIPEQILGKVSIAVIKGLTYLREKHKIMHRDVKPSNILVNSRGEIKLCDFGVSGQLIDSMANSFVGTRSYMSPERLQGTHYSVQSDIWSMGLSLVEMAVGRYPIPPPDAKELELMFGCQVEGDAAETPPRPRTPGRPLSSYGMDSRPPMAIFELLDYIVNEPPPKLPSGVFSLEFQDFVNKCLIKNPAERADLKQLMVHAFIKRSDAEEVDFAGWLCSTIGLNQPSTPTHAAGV

Compound `COc1ccccc1NC(=O)CC1SCCNC1=O` (stereo not drawn) gave a logD in data set [1] of 0.8. As for `O=C(CC1SCCNC1=O)Nc1ccccc1` (stereo not drawn), the logD in data set [1] worked out at 0.8.

`O=C(CC1SCCNC1=O)Nc1ccc2c(c1)OCO2` (stereo not drawn) registered a logD in data set [1] of 0.9. Same read-out and setting: as for `COc1ccc(-c2cccc(=O)[nH]2)cc1`, the figure is 1.4; as for `COc1ccc(C2CC(=O)NCCS2)cc1` (stereo not drawn), 1.6. For the compound `O=C(CC1SCCNC1=O)Nc1ccc(OC(F)(F)F)cc1` (stereo not drawn), the Kd in data set [2] is > 1000 µM. Same read-out and setting: as for `COc1ccc(N(C)C(=O)CC2SCCNC2=O)cc1` (stereo not drawn), the figure is > 1000 µM. As to `O=C(c1cccnc1)c1cc2ccccc2[nH]1`, the results for the Kd in data set [2] and in data set [3] were 65 µM and 59 µM, respectively. Besides, in data set [1], the logD was determined as 2.3. Compound `CC(=O)Nc1ccc2c(C(F)(F)F)cc(=O)oc2c1` came in with a logD in data set [1] of 1.8. `O=C(CC1SCCNC1=O)Nc1ccc(O)cc1` (stereo not drawn) returned a log distribution coefficient (logD) in data set [1] of 0.1.

As to `COc1ccc(NC(=O)CC2SCCNC2=O)cc1` (stereo not drawn), in data set [4], the microsomal CLint was determined as 8 µL/min/mg. The compound further had a logD in data set [1] of 0.8. In addition, the CLH in data set [5] was determined as 34 µL/min. Consider `O=C(CC1SCCNC1=O)Nc1ccc(F)cc1` (stereo not drawn), for which the logD in data set [1] stood at 1.2. Compound `CCN(C)c1cc(-c2ccccc2O)nc2nccn12` yielded a logD in data set [1] of 2.9. With `COc1ccc(NC(=O)CC2SCCNC2=O)cc1F` (stereo not drawn), in data set [1], the logD was determined as 1.1. In turn, `O=C(CC1SCCNC1=O)Nc1ccc(OC(F)F)cc1` (stereo not drawn) yielded a logD in data set [1] of 1.5.

In the case of `O=C(CC1SCCNC1=O)Nc1ccc(Cl)c(Cl)c1` (stereo not drawn), the Kd came to 65 µM in data set [2] and 87 µM in data set [3]. For the same compound, the logD in data set [1] came to 2.3.

For the compound `O=C(CC1SCCNC1=O)Nc1ccc(Cl)cc1` (stereo not drawn), the figures for the dissociation constant Kd in data set [2] and in data set [3] were 7.4 µM and 14 µM, respectively. The pH-dependent lipophilicity (logD) in data set [1] turned out to be 1.8. For `CCOc1ccc(NC(=O)CC2SCCNC2=O)cc1` (stereo not drawn), the logD in data set [1] worked out at 1.3.

For the compound `COc1cccc(NC(=O)CC2SCCNC2=O)c1` (stereo not drawn), in data set [1], the logD was 1. Consider `O=c1[nH]ccc2nc(-c3ccccc3)cn12`, for which the logD in data set [1] came to 2.

Usually logD stands for the decadic logarithm of the distribution of all forms, ionised or not, between an organic phase and buffer at a given pH. In general, Kd refers to the equilibrium constant for the complex coming apart.

The values are drawn from ChEMBL document CHEMBL4673407, “Fragment-Based Discovery of Novel Allosteric MEK1 Binders” (ACS Med Chem Lett, 2021).
